pIC50: −log10 of the molar value. Active and inactive are the calls of the source. The rule behind the calls is not given here.
Columns and labels:
[1] = tested on: L02; test: Antiproliferative activity against human HL7702 cells assessed as reduction in cell viability measured after 72 hrs by flow cytometry analysis; type: functional, cell-based; details: L02, 72 h
Method in brief: (§1)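 Cells in RPMI 1640 with 10% FBS and penicillin/streptomycin/amphotericin B, seeded at 2.5–3 × 10⁴ per well. Grown adherent in fresh medium for 24 h, then exposed to a range of compound concentrations for 72 h. Living cell numbers counted by flow cytometry; IC50 calculated. Mean ± SD from three experiments.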

[2] = tested on: HCC827; test: Antiproliferative activity against human HCC827 cells assessed as reduction in cell viability measured after 72 hrs by flow cytometry analysis; type: functional, cell-based; details: HCC827, 72 h; method in brief: as §1
[3] = Antiproliferative activity against human LM3 cells assessed as reduction in cell viability measured after 72 hrs by flow cytometry analysis; type: functional, cell-based; details: GILM3, 72 h; method in brief: as §1
[4] = tested on: SH-SY5Y; test: Antiproliferative activity against human SH-SY5Y assessed as reduction in cell viability measured after 72 hrs by flow cytometry analysis; type: functional, cell-based; method in brief: as §1
[5] = tested on: HEL; test: Antiproliferative activity against human HEL cells assessed as reduction in cell viability measured after 72 hrs by flow cytometry analysis; type: functional, cell-based; method in brief: as §1
[6] = Inhibition of PI3K in human HCC827 cells assessed as decrease in phosphorylation incubated for 24 hrs by cell PI3 kinase activity photometric assay; type: cell-based; details: HCC827, 24 h
Method in brief: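 Human NSCLC HCC827 cells grown in RPMI 1640 with 10% FBS and antibiotics-antimycotics, exposed to a range of concentrations for 24 h. Cells washed with Reagent A, lysed with Reagent B, protein measured by Bradford, then 100 μg lysate protein per group used in a cell PI3K assay kit for kinase activity. IC50 given as mean ± SD of three separate experiments.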

[7] = tested on: HCC827; test: Induction of apoptosis in human HCC827 cells assessed as early apoptotic cells at 1 uM incubated for 48 hrs by annexin V-FITC and propidium iodide staining based flow cytometry analysis (reference value: 2.69%); type: functional
[8] = tested on: HCC827; test: Induction of apoptosis in human HCC827 cells assessed as viable cells at 1 uM incubated for 48 hrs by annexin V-FITC and propidium iodide staining based flow cytometry analysis (reference value: 94.16%); type: functional; details: read-out: Activity
[9] = tested on: HCC827; test: Inhibition of PI3K signalling in human HCC827 cells assessed as decrease in phosphorylation of Akt at Ser473 at 1 to 4 uM incubated for 24 hrs by Western blot analysis; type: cell-based; details: dose 1-4 µM
Method in brief: (§2)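 HCC827 cells treated with different compound concentrations for 24 h. Phospho-protein levels measured by Western blot. Mean ± SD from three parallel experiments, compared with DMSO control.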

[10] = tested on: HCC827; test: Inhibition of PI3K signalling in human HCC827 cells assessed as decrease in phosphorylation of GSKbeta at Ser9 at 1 to 4 uM incubated for 24 hrs by Western blot analysis; type: cell-based; details: dose 1-4 µM; method in brief: as §2
[11] = tested on: HCC827; test: Inhibition of PI3K signalling in human HCC827 cells assessed as decrease in phosphorylation of mTOR at Ser2448 at 1 to 4 uM incubated for 24 hrs by Western blot analysis; type: cell-based; details: dose 1-4 µM; method in brief: as §2
[12] = tested on: HCC827; test: Induction of cell cycle arrest in human HCC827 cells assessed as accumulation at G2 phase incubated for 24 hrs by […]PI assay; type: functional, cell-based; details: dose 1-4 µM
Method in brief: (§3)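 HCC827 cells held 12 h in medium without FBS, then treated for 24 h. Fixed overnight in 70% ethanol and stained with propidium iodide plus RNase for 30 min in the dark at room temperature. Cell cycle distribution read by flow cytometry.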

[13] = tested on: HCC827; test: Induction of cell cycle arrest in human HCC827 cells assessed as decrease in G1 phase incubated for 24 hrs by […]PI assay; type: functional, cell-based; details: dose 1-4 µM; method in brief: as §3
[14] = tested on: HCC827; test: Induction of apoptosis in human HCC827 cells assessed as reduction in CHK1 expression at 1 to 4 uM incubated for 24 hrs by Western blot analysis; type: functional, cell-based; details: dose 1-4 µM
Method in brief: (§4)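 HCC827 cells treated with a range of compound concentrations for 24 h. Western blot for G2/M-associated proteins with GAPDH as loading control. Bands quantified by densitometry; mean ± SD, n = 3, compared with control.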

[15] = tested on: HCC827; test: Induction of apoptosis in human HCC827 cells assessed as reduction in p-CHK1 expression at 1 to 4 uM incubated for 24 hrs by Western blot analysis; type: functional, cell-based; details: dose 1-4 µM; method in brief: as §4
[16] = tested on: HCC827; test: Induction of apoptosis in human HCC827 cells assessed as reduction in c-Myc expression at 1 to 4 uM incubated for 24 hrs by Western blot analysis; type: functional, cell-based; details: dose 1-4 µM; method in brief: as §4
[17] = tested on: HCC827; test: Induction of apoptosis in human HCC827 cells assessed as reduction in Cyclin-B1 expression at 1 to 4 uM incubated for 24 hrs by Western blot analysis; type: functional, cell-based; details: dose 1-4 µM; method in brief: as §4
[18] = tested on: HCC827; test: Induction of apoptosis in human HCC827 cells assessed as upregulation of cleaved-PRAP by Western blot analysis; type: functional, cell-based
Method in brief: (§5)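 HCC827 cells treated with a range of compound concentrations. Western blot for mitochondrial apoptosis proteins with GAPDH as loading control. Bands quantified by densitometry; mean ± SD, n = 3, compared with vehicle control.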

[19] = tested on: HCC827; test: Induction of apoptosis in human HCC827 cells assessed as upregulation of cleaved-caspase 9 by Western blot analysis; type: functional, cell-based; method in brief: as §5
[20] = tested on: HCC827; test: Induction of apoptosis in human HCC827 cells assessed as upregulation of Bax by Western blot analysis; type: functional, cell-based; method in brief: as §5
[21] = tested on: HCC827; test: Induction of apoptosis in human HCC827 cells assessed as downregulation of Bcl-2 by Western blot analysis; type: functional, cell-based; method in brief: as §5
[22] = tested on: HCC827; test: Induction of apoptosis in human HCC827 cells assessed as late apoptotic cells at 1 uM incubated for 48 hrs by annexin V-FITC and propidium iodide staining based flow cytometry analysis (reference value: 0.56%); type: functional
[23] = tested on: HCC827; test: Induction of apoptosis in human HCC827 cells assessed as necrotic cells at 1 uM incubated for 48 hrs by annexin V-FITC and propidium iodide staining based flow cytometry analysis (reference value: 2.57%); type: functional
[24] = tested on: HCC827; test: Induction of apoptosis in human HCC827 cells assessed as viable cells at 2 uM incubated for 48 hrs by annexin V-FITC and propidium iodide staining based flow cytometry analysis (reference value: 94.16%); type: functional; details: read-out: Activity
[25] = tested on: HCC827; test: Induction of apoptosis in human HCC827 cells assessed as early apoptotic cells at 2 uM incubated for 48 hrs by annexin V-FITC and propidium iodide staining based flow cytometry analysis (reference value: 2.69%); type: functional
[26] = tested on: HCC827; test: Induction of apoptosis in human HCC827 cells assessed as late apoptotic cells at 2 uM incubated for 48 hrs by annexin V-FITC and propidium iodide staining based flow cytometry analysis (reference value: 0.56%); type: functional
[27] = tested on: HCC827; test: Induction of apoptosis in human HCC827 cells assessed as necrotic cells at 2 uM incubated for 48 hrs by annexin V-FITC and propidium iodide staining based flow cytometry analysis (reference value: 2.57%); type: functional
[28] = tested on: HCC827; test: Induction of apoptosis in human HCC827 cells assessed as viable cells at 4 uM incubated for 48 hrs by annexin V-FITC and propidium iodide staining based flow cytometry analysis (reference value: 94.16%); type: functional; details: read-out: Activity
[29] = tested on: HCC827; test: Induction of apoptosis in human HCC827 cells assessed as early apoptotic cells at 4 uM incubated for 48 hrs by annexin V-FITC and propidium iodide staining based flow cytometry analysis (reference value: 2.69%); type: functional
[30] = tested on: HCC827; test: Induction of apoptosis in human HCC827 cells assessed as late apoptotic cells at 4 uM incubated for 48 hrs by annexin V-FITC and propidium iodide staining based flow cytometry analysis (reference value: 0.56%); type: functional
[31] = tested on: HCC827; test: Induction of apoptosis in human HCC827 cells assessed as necrotic cells at 4 uM incubated for 48 hrs by annexin V-FITC and propidium iodide staining based flow cytometry analysis (reference value: 2.57%); type: functional

CCCCn1cnc2ccc(-c3ccc(NC(=O)CC)nc3)cc2c1=O
pIC50 [1]: 4.96
pIC50 [2]: 5.92
pIC50 [3]: 5.60
pIC50 [4]: 5.43
pIC50 [5]: 5.55

COC[C@H]1OC(=O)c2coc3c2[C@@]1(C)C1=C(C3=O)[C@@H]2CCC(=O)[C@@]2(C)C[C@H]1OC(C)=O [WORTMANNIN]
pIC50 [6]: 7.74

CC(C)(C)C(=O)Nc1ccc(-c2ccc3ncn(Cc4ccc5c(c4)OCO5)c(=O)c3c2)cn1
pIC50 [2]: < 4.40
pIC50 [3]: < 4.40
pIC50 [4]: < 4.40
pIC50 [5]: < 4.40

CCC(=O)Nc1ccc(-c2ccc3ncn(Cc4ccc5c(c4)OCO5)c(=O)c3c2)cn1
pIC50 [2]: < 4.40
pIC50 [3]: < 4.40
pIC50 [4]: < 4.40
pIC50 [5]: < 4.40

CCC(=O)Nc1ccc(-c2ccc3ncn(Cc4ccc(C)cc4)c(=O)c3c2)cn1
pIC50 [2]: < 4.40
pIC50 [3]: < 4.40
pIC50 [4]: < 4.40
pIC50 [5]: < 4.40

CCCCC(=O)Nc1ccc(-c2ccc3ncn(Cc4ccc(C)cc4)c(=O)c3c2)cn1
pIC50 [2]: 4.49
pIC50 [3]: < 4.40
pIC50 [4]: 4.45
pIC50 [5]: 4.72

O=C(c1ccccc1)N(C(=O)c1ccccc1)c1ccc(-c2ccc3ncn(Cc4ccccc4)c(=O)c3c2)cn1
pIC50 [1]: 5.06
pIC50 [2]: 5.95
pIC50 [3]: 5.58
pIC50 [4]: 5.67
pIC50 [5]: 5.70
pIC50 [6]: 7.14
Activity [7]: 11.77%
viability at 1 µM [8]: 68.2%
inhibition [9]: Active
inhibition [10]: Active
inhibition [11]: Active
Activity [12]: Dose-Dependent Effect
Activity [13]: Dose-Dependent Effect
Activity [14]: Active
Activity [15]: Active
Activity [16]: Active
Activity [17]: Active
Activity [18]: Dose-Dependent Effect
Activity [19]: Dose-Dependent Effect
Activity [20]: Dose-Dependent Effect
Activity [21]: Active
Activity [22]: 13.57%
Activity [23]: 6.47%
viability at 2 µM [24]: 58.5%
Activity [25]: 19.16%
Activity [26]: 15.63%
Activity [27]: 6.66%
viability at 4 µM [28]: 54.8%
Activity [29]: 27.87%
Activity [30]: 11.28%
Activity [31]: 6.05%

CCC(=O)Nc1ccc(-c2ccc3ncn(Cc4ccccc4)c(=O)c3c2)cn1
pIC50 [2]: < 4.40
pIC50 [3]: < 4.40
pIC50 [4]: < 4.40
pIC50 [5]: < 4.40

CC(C)(C)C(=O)Nc1ccc(-c2ccc3ncn(Cc4ccccc4)c(=O)c3c2)cn1
pIC50 [2]: < 4.40
pIC50 [3]: < 4.40
pIC50 [4]: < 4.40
pIC50 [5]: < 4.40

Reference: ChEMBL document CHEMBL4825737, “Design, synthesis, and biological evaluation of novel 6-(pyridin-3-yl) quinazolin-4(3H)-one derivatives as potential anticancer agents via PI3K inhibition” (Bioorg Med Chem, 2021)
